In article PMC4690987 (Journal of Medicinal Chemistry, 2015):

Legend:
[1] = tested on: HIV-1 NL4-3; assay: HIV-1 entry assay; format: cell-based; settings: TZM-bl cells, virus production at 31 h pi; 2 50–100 nM, AZT 0.5 μg/mL, DS 100 μg/mL
Method in brief: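 TZM-bl cells (HeLa stably expressing CD4, CCR5 and HIV-1 LTR-driven luciferase) were grown in DMEM/10% FBS. Cells were seeded at 1 × 10^4 per well and allowed to adhere overnight, then infected with HIV-1 NL4-3 at MOI 0.5 and kept at 37 °C. Test compound or reference agents were added at 0, 1 or 2 h pi. At 31 h cells were PBS-washed and virus production was read as LTR-luciferase RLU.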

[2] = tested on: HIV-1 NL4-3 strain; assay: Antiviral assay in HIV-1 infected TZM-bl cells; format: cell-based; settings: for SI HIV-1 strain NL4-3: CC50 value/IC50 value; for IC50: read-out: IC50 HIV-1 strain NL4-3, MOI 0.5, 48 h, LTR-luciferase signal
Method in brief: (§1)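 TZM-bl cells (HeLa expressing CD4 and CCR5, with LTR-driven luciferase and β-galactosidase) were seeded at 1 ×10^4 cells/well in DMEM/10% FBS and left to adhere overnight. Cells were infected with HIV-1 NL4-3 or BaL at MOI 0.5, treated with serial dilutions of test compound, and incubated at 37 °C for 48 h. IC50 was taken as 50% inhibition of LTR-luciferase signal. CC50 came from parallel MTT on mock-infected cells. SI = CC50/IC50.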

[3] = tested on: HIV-1 NL4-3 strain; settings: previous work ref 27, 30; cited from earlier work
[4] = tested on: TZM-bl cells; settings: values previously reported ref 27; cited from earlier work
[5] = tested on: LTR-IV G4; assay: FRET melting assay; format: binding, HIV-1; settings: for stabilization (ΔTm, FRET) at 4-fold c-exNDI:DNA molar ratio: 25 °C is the maximum increase measurable, data not shown; for difference in stabilization of LTR-IV G4s vs hTel G4: FRET, equimolar amounts
Method in brief: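 Oligonucleotide labelled with FAM at the 5′ end and TAMRA at the 3′ end, 0.25 μM, folded in lithium cacodylate buffer with 100 mM potassium, plus equimolar test compound. After equilibration at 4 °C, FAM emission was followed from 30 to 95 °C at 1 °C/min. Profiles were normalized, and Tm was the temperature at 0.5 normalized fluorescence.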

[6] = tested on: LTR-III G4; assay: Circular dichroism; format: binding, HIV-1; settings: 4:1 c-exNDI:DNA ratio, label-free oligonucleotide
Method in brief: (§2)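 Unlabelled oligonucleotide, final 4 μM, in 10 mM lithium cacodylate pH 7.4 with 100 mM KCl, annealed at 95 °C for 5 min, then cooled gradually to room temperature. Test compound added to a final 16 μM. CD spectra taken at 230–320 nm (5 mm cell, average of 2 scans, buffer-corrected) while heating 20–95 °C at 5 °C/min. Tm calculated by van't Hoff two-state fit.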

[7] = tested on: LTR-IV G4; assay: Circular dichroism; format: binding, HIV-1; settings: 4:1 c-exNDI:DNA ratio, label-free oligonucleotide
Method in brief: as §2

[8] = tested on: hTel G4; assay: Circular dichroism; format: binding, human; settings: 4:1 c-exNDI:DNA ratio, label-free oligonucleotide
Method in brief: as §2

[9] = tested on: LTR-III, LTR-IV, and hTel templates; assay: Taq polymerase stop assay; format: biochemical; settings: 2 at 3.1–25.0 nM, K+ 100 mM
Method in brief: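 A 5′-end-labelled primer was annealed to each template in lithium cacodylate buffer, with or without 100 mM KCl, by heating to 95 °C for 5 min and cooling gradually to room temperature so the templates folded into G4. A template unable to form G4 served as a control. Taq extension was run with or without test compound, and polymerase stop regions were read from the products.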

[10] = tested on: LTR-III G4; assay: ESI-MS competition assay; format: binding, HIV-1; settings: 2-fold molar excess of compound
Method in brief: (§3)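 G4 oligonucleotides heat-denatured and folded overnight at room temperature in 10 mM KCl, 150 mM trimethylammonium acetate pH 6.8. Equimolar pairs of G4s incubated overnight at 4 °C with 2-fold excess test compound, then injected via HPLC into ESI-MS. Binding affinity = bound/(free + bound) ×100, from reconstructed-ion chromatogram areas. Bound includes one or two ligands; free includes K+ adducts.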

[11] = tested on: LTR-IV G4; assay: ESI-MS competition assay; format: binding, HIV-1; settings: 2-fold molar excess of compound
Method in brief: as §3

[12] = tested on: hTel G4; assay: ESI-MS competition assay; format: binding, human; settings: 2-fold molar excess of compound
Method in brief: as §3

[13] = tested on: c-kit2 G4; assay: ESI-MS competition assay; format: binding; settings: 2-fold molar excess of compound
Method in brief: as §3

[14] = tested on: c-myc G4; assay: ESI-MS competition assay; format: binding; settings: 2-fold molar excess of compound
Method in brief: as §3

[15] = biological target: LTR-III G4; assay: SPR analysis; parameters: species or system HIV-1; settings: read-out: KD LTR-III G4 (SPR); 25 °C, HEPES-KCl buffer, 1:1 binding model
Method in brief: (§4)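 5′-biotinylated oligonucleotides folded (95 °C for 5 min, cooled to room temperature), diluted to 30 nM and captured on a streptavidin chip to about 500 RU, with an empty reference cell. Running buffer was 0.01 M HEPES pH 7.4, 0.2 M KCl, 3 mM EDTA. Test compound run at 25–200 nM, 30 μL/min, with 280 s contact and 360 s dissociation. Surface regenerated with 10 mM glycine pH 2.0. Sensorgrams buffer-corrected and fitted to a 1:1 model. At least two independent runs, χ2 below 0.2.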

[16] = biological target: LTR-IV G4; assay: SPR analysis; parameters: species or system HIV-1; settings: read-out: KD LTR-IV G4 (SPR); 25 °C, HEPES-KCl buffer, 1:1 binding model
Method in brief: as §4

[17] = biological target: hTel G4; assay: SPR analysis; parameters: species or system human; settings: read-out: KD hTel G4 (SPR); 25 °C, HEPES-KCl buffer, 1:1 binding model
Method in brief: as §4

[18] = tested on: HIV-1 BaL strain; assay: Antiviral assay in HIV-1 infected TZM-bl cells; format: cell-based; settings: for SI HIV-1 strain BaL: CC50 value/IC50 value; for IC50: read-out: IC50 HIV-1 strain BaL, MOI 0.5, 48 h, LTR-luciferase signal
Method in brief: as §1

[19] = Cytotoxicity assay; format: cell-based; settings: human, uninfected (mock-infected) TZM-bl cells
Method in brief: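 Run in parallel with the antiviral assay, under the same conditions but on uninfected TZM-bl cells (1 ×10^4 cells/well, seeded overnight, test compound in serial dilution, 37 °C, 48 h). Viability was read by MTT absorbance. CC50 was the concentration that reduced absorbance of mock-infected cells by 50%.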

[20] = tested on: HIV-1 LTR promoter; assay: LTR-EGFP reporter assay in HeLa-Tat-III/LTR/d1EGFP cells; format: cell-based; settings: noncytotoxic concentrations of 2 (62.5–250 nM), 48 h, FACS
[21] = tested on: wt LTR promoter; assay: Luciferase reporter assay in 293T cells; format: cell-based, HIV-1; settings: increasing amounts of 2, 24 h
Method in brief: (§5)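 HEK293T cells, 9 ×10^4 per well, transfected 24 h after seeding with 100 ng of a promoterless Luc2 vector carrying the wt or M4+5 (G4-abolishing double point mutant) HIV-1 LTR. Test compound added 1 h after transfection at various concentrations for 24 h. Luciferase activity measured. Cells lysed in RIPA, and signals normalized to total protein (BCA).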

[22] = tested on: M4 + 5 mutant LTR promoter (non-G4-forming); assay: Luciferase reporter assay in 293T cells; format: cell-based, HIV-1; settings: increasing amounts of 2, 24 h
Method in brief: as §5

Kd [16] [µM]	IC50 [2] [µM]	Compound	antiviral activity as a function of time of addition (0, 1, 2 h pi) [1]	SI HIV-1 strain NL4-3 [2]	stabilization (ΔTm, FRET) at 4-fold c-exNDI:DNA molar ratio [5]	difference in stabilization of LTR-IV G4s vs hTel G4 [5] [°C]	binding affinity LTR-III ([10]; competing G4s LTR-III/LTR-IV)	binding affinity LTR-III ([10]; competing G4s LTR-III/kit)	binding affinity LTR-III ([10]; competing G4s LTR-III/myc)	binding affinity LTR-IV ([11]; competing G4s LTR-III/LTR-IV)	binding affinity LTR-IV ([11]; competing G4s LTR-IV/hTel)	binding affinity LTR-IV ([11]; competing G4s LTR-IV/kit)	binding affinity LTR-IV ([11]; competing G4s LTR-IV/myc)	binding affinity cell G4 (hTel) ([12]; competing G4s LTR-III/hTel)	binding affinity cell G4 (hTel) ([12]; competing G4s LTR-IV/hTel)	binding affinity cell G4 (kit) ([13]; competing G4s LTR-III/kit)	binding affinity cell G4 (kit) ([13]; competing G4s LTR-IV/kit)	binding affinity cell G4 (myc) ([14]; competing G4s LTR-III/myc)	binding affinity cell G4 (myc) ([14]; competing G4s LTR-IV/myc)	CC50 [19] [µM]	also measured
		Cc1cn([C@H]2C[C@H](N=[N+]=[N-])[C@@H](CO)O2)c(=O)[nH]c1=O [AZT, Zidovudine]	maintaining activity from 0 to 2 h pi																		
		CN(C)c1ccc(Nc2c3ccc(NC(=O)CCN4CCCC4)cc3nc3cc(NC(=O)CCN4CCCC4)ccc23)cc1.Cl.Cl.Cl [Compound 1, BRACO-19]		>3.5																	IC50 (virus production in infected cells) [3]: low μM range; average selectivity index (SI) [3]: 12; CC50 [4]: > 12 µM
0.0066	0.0157 ± 0.0021	CN(C)CCCn1c(=O)c2cc(Br)c3c(=O)n(CCCN(C)C)c(=O)c4c5[nH]c6ccccc6[nH]c5c(c1=O)c2c34 [Compound 3]			above 25 °C	≥ 6														0.343 ± 0.0322	SI HIV-1 strain BaL [18]: 11; IC50 [18]: 0.0325 ± 0.0071 µM
		CN(C)CCCn1c(=O)c2ccc3c(=O)n(CCCN(C)C)c(=O)c4c5[nH]c6cc([N+](=O)[O-])ccc6[nH]c5c(c1=O)c2c34 [Compound 4]			above 25 °C		80	54	51	68	75	55	71	10	18	18	23	37	45	0.188 ± 0.00408	
0.0059	0.023 ± 0.0013	CN(C)CCCn1c(=O)c2cc(Br)c3c(=O)n(CCCN(C)C)c(=O)c4c5[nH]c6ccc([N+](=O)[O-])cc6[nH]c5c(c1=O)c2c34 [Compound 5]																		0.439 ± 0.0107	

Compound	Kd [16] [µM]	IC50 [2] [µM]	antiviral activity as a function of time of addition (0, 1, 2 h pi) [1]	SI HIV-1 strain NL4-3 [2]	stabilization (ΔTm, FRET) at 4-fold c-exNDI:DNA molar ratio [5]	difference in stabilization of LTR-IV G4s vs hTel G4 [5] [°C]	binding affinity LTR-III ([10]; competing G4s LTR-III/LTR-IV)	binding affinity LTR-III ([10]; competing G4s LTR-III/kit)	binding affinity LTR-III ([10]; competing G4s LTR-III/myc)	binding affinity LTR-IV ([11]; competing G4s LTR-III/LTR-IV)	binding affinity LTR-IV ([11]; competing G4s LTR-IV/hTel)	binding affinity LTR-IV ([11]; competing G4s LTR-IV/kit)	binding affinity LTR-IV ([11]; competing G4s LTR-IV/myc)	binding affinity cell G4 (hTel) ([12]; competing G4s LTR-III/hTel)	binding affinity cell G4 (hTel) ([12]; competing G4s LTR-IV/hTel)	binding affinity cell G4 (kit) ([13]; competing G4s LTR-III/kit)	binding affinity cell G4 (kit) ([13]; competing G4s LTR-IV/kit)	binding affinity cell G4 (myc) ([14]; competing G4s LTR-III/myc)	binding affinity cell G4 (myc) ([14]; competing G4s LTR-IV/myc)	CC50 [19] [µM]	also measured
CN(C)CCCn1c(=O)c2ccc3c(=O)n(CCCN(C)C)c(=O)c4c5[nH]c6ccccc6[nH]c5c(c1=O)c2c34 [Compound 2]	0.0061	0.0132 ± 0.0001	No significant difference in the activity of the compound was observed at the tested times	40	above 25 °C	≥ 6	71	33	39	25	52	25	25	10	25	12	9	45	44	0.532 ± 0.0117	stabilization of LTR-III G4 by CD [6]: higher than 27 °C; stabilization of LTR-IV G4 by CD [7]: higher than 27 °C; stabilization of hTel G4 by CD [8]: 19.9 °C; Taq polymerase stop site [9]: intense stop site at the most 3′ G tract in each G4-forming template; Kd [15]: 0.0032 µM; Kd [17]: 0.0131 µM; SI HIV-1 strain BaL [18]: 14; IC50 [18]: 0.0362 ± 0.0043 µM; inhibition of mean EGFP levels (LTR promoter activity) [20]: up to 60%; inhibition of wt LTR luciferase activity [21]: up to 65%; effect on non-G4-forming mutant LTR (M4 + 5) luciferase activity [22]: no effect
